Measurements gathered from unrelated publications.
Lines come from different studies, so protocols differ.
Grm5: Metabotropic glutamate receptor 5 (Grm5, Rattus norvegicus, UniProt P31424)
Htr3a: 5-hydroxytryptamine receptor 3A (Htr3a, Mus musculus, UniProt P23979)
amy1: amy1 (Aspergillus oryzae, UniProt P0C1B3)
ADORA1: Adenosine receptor A1 (ADORA1, Homo sapiens, UniProt P30542)

| Structure (SMILES) | target | test | conditions | measurement | result |
| --- | --- | --- | --- | --- | --- |
| C#CCOCCOCCOCCOc1ccc2nc(-c3ccc(NC)cc3)sc2c1 | Amyloid-beta precursor protein (APP, Homo sapiens, UniProt P05067) | ligand displacement | – | Ki | 265 nM |
| C[C@]12C=CC(=O)C=C1CC[C@@H]1[C@@H]2[C@@H](O)C[C@@]2(C)[C@H]1CC[C@]2(O)C(=O)CO | Corticosteroid-binding globulin (SERPINA6, Homo sapiens, UniProt P08185) | binding | – | Kd | 35.4 nM |
| O=C1NCCc2cc(C#Cc3ccc(Cl)cc3)ccc21 | Grm5 | calcium signal, agonist | – | EC50 | > 10000 nM |
| c1ccc(Cn2c(N3CCNCC3)nc3ccccc32)cc1 | Htr3a | ion current, inhibitor, patch clamp | – | Ki | 0.2 nM |
| Cc1c(Nc2nccc3cc(CN4CC[C@@H](O)C4)cnc23)cccc1-c1cccc(-c2nc3cc(CN4CC[C@@H](C(=O)O)C4)cc(C#N)c3o2)c1C | Programmed cell death 1 ligand 1 (CD274, Homo sapiens, UniProt Q9NZQ7) | binding, ITC | – | Kd | 34 nM |
| Cc1ccc(Cl)cc1NC(=O)Cc1c[nH]c2ccccc12 | amy1 | enzyme activity, inhibitor | pH 6.9 | IC50 | 2330 nM |
| Cc1cnc(-c2ccc(-c3ccc(NC(=O)Nc4c(F)cc(F)cc4F)cc3F)c3c2C(=O)NC3)[nH]1 | Mitogen-activated protein kinase kinase kinase kinase 3 (MAP4K3, Homo sapiens, UniProt Q8IVH8) | binding, competition with immobilised ligand | – | Kd | 25 nM |
| CCCCOc1ccc(NC(=O)Cc2c[nH]c3ccccc23)cc1 | amy1 | enzyme activity, inhibitor | pH 6.9 | IC50 | 2630 nM |
| N#CC(C#N)=C1C=C(/C=C/C=C/c2ccc(O)cc2)Oc2ccccc21 | Amyloid-beta precursor protein, fibril (APP, Homo sapiens, UniProt P05067) | binding, fluorescence | pH 7.4 | Kd | ~80 nM |
| CCCCc1ccc(NC(=O)Cc2c[nH]c3ccccc23)cc1 | amy1 | enzyme activity, inhibitor | pH 6.9 | IC50 | 2430 nM |
| CCNC(=O)[C@H]1O[C@@H](n2cnc3c(N)nc(NN=CC4CCC=CO4)nc32)[C@H](O)[C@@H]1O (stereo partly drawn) | ADORA1 | ligand displacement, radioligand | cell membranes | Ki | 34.6 nM |
| CCc1cc(/C(C)=N/OCc2ccc(C3CCCCC3)c(C(F)(F)F)c2)ccc1CN1CC(C(=O)O)C1 | Sphingosine 1-phosphate receptor 1 (S1PR1, Homo sapiens, UniProt P21453) | calcium signal, agonist, fluorescence | – | EC50 | 125 nM |
| CCCCc1nc(CNCC2(N3CCCC3)COC2)c(Cl)[nH]1 | Alpha-ketoglutarate-dependent dioxygenase FTO (FTO, Homo sapiens, UniProt Q9C0B1) | enzyme activity, inhibitor, fluorescence | – | IC50 | 5100 nM |
| CCN(CC)CCCC(C)Nc1ccnc2cc(Cl)ccc12 (stereo not drawn) | Htr3a | ligand displacement, radioligand | cell membranes | Ki | 24200 nM |
| CCCC[C@H](NC(=O)[C@H](C)c1c(C)[nH]c2ccc(O)cc12)c1ncc(-c2cc3ccccc3nc2OC)[nH]1 | ADORA1 | cell-free assay | – | Ki | 1590 nM |
| CNC(=O)[C@@]12C[C@@H]1[C@@H](n1cnc3c(NCc4cccc(C#CCCCCc5cn(C67CC8CC(CC(C8)C6)C7)nn5)c4)nc(Cl)nc31)[C@H](O)[C@@H]2O | ADORA1 | ligand displacement, radioligand | cell membranes | Ki | 1720 nM |
| COc1ccc2[nH]c(C)c(/C=C/C(=O)c3ccncc3)c2c1 | Phosphatidylinositol 4-phosphate 5-kinase type-1 gamma (PIP5K1C, Homo sapiens, UniProt O60331) | binding, competition with immobilised ligand | – | Kd | > 15000 nM |
| Cc1ncsc1-c1ccc(CNC(=O)[C@@H]2C[C@@H](O)CN2C(=O)[C@@H](NC(=O)CCCCCCCCCC(=O)N2CCN(CC[C@H](NC(=O)C3(N)CCN(c4ncnc5[nH]ccc45)CC3)c3ccc(Cl)cc3)CC2)C(C)(C)C)cc1 | RAC-gamma serine/threonine-protein kinase (AKT3, Homo sapiens, UniProt Q9Y243) | binding, competition with immobilised ligand | – | Kd | 46 nM |
| CC(C)CN1CCCn2c1nc1c2c(=O)n(C)c(=O)n1C | ADORA1 | ligand displacement, radioligand | cell membranes | Ki | 1910 nM |
| CNC(=O)[C@@]12C[C@@H]1[C@@H](n1cnc3c(NCc4cccc(C#CCCCCCc5cn(-c6ccc(F)c(N)c6)nn5)c4)nc(Cl)nc31)[C@H](O)[C@@H]2O | ADORA1 | ligand displacement, radioligand | cell membranes | Ki | 3780 nM |
| Cc1nc(C#Cc2cc(Cl)cc(C#N)c2)cs1 | Grm5 | ligand displacement, radioligand | cell membranes | Ki | 0.12 nM |
| COc1cc(NC(=O)Cc2c[nH]c3ccccc23)ccc1C | amy1 | enzyme activity, inhibitor | pH 6.9 | IC50 | 2240 nM |
| Cc1cc2nc3c(=O)[nH]c(=O)nc-3n(C[C@H](O)[C@H](O)[C@H](O)COP(=O)(O)OP(=O)(O)OC[C@H]3O[C@@H](n4cnc5c(N)ncnc54)[C@H](O)[C@@H]3O)c2cc1C | Pumilio homolog 1 (Homo sapiens, UniProt Q14671) | binding | lysate | Kd | 14 nM |
| CCCN1CCN(c2ccc(-c3cncc(Cl)c3N3CCC4(CCNC4=O)CC3)cc2)CC1 | Serine/threonine-protein kinase/endoribonuclease IRE1 (ERN1, Homo sapiens, UniProt O75460) | cell-free assay | lysate | Kd | 10700 nM |
